Here are results for twelve molecules from ChEMBL document CHEMBL4602672, “Isolation, Identification, and Decomposition of Antibacterial Dialkylresorcinols from a Chinese Pseudomonas aurantiaca Strain” (2020).

Assay [1] deals with Staphylococcus epidermidis. Briefly: Antibacterial activity against Staphylococcus epidermidis ATCC 14990 assessed as reduction in microbial growth after 24 hrs by agar well diffusion assay. Format: functional. The conditions noted are these: ATCC 14990, 24 h.
The test system of assay [2] is Staphylococcus aureus. Briefly: Antibacterial activity against Staphylococcus aureus ATCC 12600 assessed as reduction in microbial growth after 24 hrs by agar well diffusion assay. Format: functional. The following applies: ATCC 12600, 24 h.
Assay [3] has as its system Enterococcus hirae. Briefly: Antibacterial activity against Enterococcus hirae ATCC 8043 assessed as reduction in microbial growth after 24 hrs by agar well diffusion assay. The format is functional. The following applies: ATCC 8043, 24 h.
For assay [4], the system named is Streptococcus mutans. Briefly: Antibacterial activity against Streptococcus mutans ATCC 25175 assessed as reduction in microbial growth after 24 hrs by agar well diffusion assay. Format: functional. The following applies: ATCC 25175, 24 h.
Assay [5] concerns Bacillus subtilis. Briefly: Antibacterial activity against Bacillus subtilis ATCC 6633 assessed as reduction in microbial growth after 24 hrs by agar well diffusion assay. Format: functional. The conditions noted are these: ATCC 6633, 24 h.
For assay [6], the system named is Staphylococcus epidermidis. The assay is described as follows: Antibacterial activity against Staphylococcus epidermidis ATCC 14990 assessed as reduction in microbial growth at 0.06 to 133 ug/ml after 24 hrs by agar well diffusion assay. Format: functional, organism-based. The gist of the method:
(§1)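 Modified literature MIC protocol against ATCC pathogens. Antibiotics served as positive control and sterile water with DMSO (<5%) as negative control. For the related well-diffusion work, test samples were dissolved in sterile water with DMSO (<5%). MIC given in μg/mL.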

For assay [7], the system named is Enterococcus hirae. The assay is described as follows: Antibacterial activity against Enterococcus hirae ATCC 8043 assessed as reduction in microbial growth at 0.06 to 133 ug/ml after 24 hrs by agar well diffusion assay. The format is functional, organism-based. Put shortly:
as §1

For assay [8], the system named is Staphylococcus aureus. Briefly: Antibacterial activity against Staphylococcus aureus ATCC 12600 assessed as reduction in microbial growth at 0.06 to 133 ug/ml after 24 hrs by agar well diffusion assay. The format is functional, organism-based. Put shortly:
as §1

The subject of assay [9] is Bacillus subtilis. The assay is described as follows: Antibacterial activity against Bacillus subtilis ATCC 6633 assessed as reduction in microbial growth at 0.06 to 133 ug/ml after 24 hrs by agar well diffusion assay. The format is functional, organism-based. Put shortly: as §1
In assay [10] the test system is Streptococcus mutans. The assay is described as follows: Antibacterial activity against Streptococcus mutans ATCC 25175 assessed as reduction in microbial growth at 0.06 to 133 ug/ml after 24 hrs by agar well diffusion assay. Format: functional, organism-based.

Active and inactive are the calls of the source. The calls are words filed in the database; no cut-off is given here.

For the molecule `CCCCCCCc1cc(O)c(CCCCCC)c(O)c1`, the MIC was 8.3 µg/mL in [1]; 1.1 µg/mL in the assay with Staphylococcus aureus [2]; 33.4 µg/mL in the assay with Enterococcus hirae [3]; 33.4 µg/mL in the assay with Streptococcus mutans [4]; 66.7 µg/mL in the assay with Bacillus subtilis [5].
Take `CN[C@H](CC(C)C)C(=O)N[C@H]1C(=O)N[C@@H](CC(N)=O)C(=O)N[C@H]2C(=O)N[C@H]3C(=O)N[C@H](C(=O)N[C@H](C(=O)O)c4cc(O)cc(O)c4-c4cc3ccc4O)[C@H](O)c3ccc(c(Cl)c3)Oc3cc2cc(c3O[C@@H]2O[C@H](CO)[C@@H](O)[C@H](O)[C@H]2O[C@H]2C[C@](C)(N)[C@H](O)[C@H](C)O2)Oc2ccc(cc2Cl)[C@H]1O` [VANCOMYCIN]: in the assay on Bacillus subtilis [5], the MIC amounted to 1.1 µg/mL.
As for `CCCCCCC1=C(O)C(=O)C(CCCCC)=C(C2=C(CCCCC)C(=O)C(O)=C(CCCCCC)C2=O)C1=O`, the MIC in the assay with Staphylococcus aureus [2], in the assay with Streptococcus mutans [4] and with Bacillus subtilis [5] was 133 µg/mL throughout. Also, the result (in assay [6]; with Enterococcus hirae [7]) was inactive.
As for `CC1(C)S[C@@H]2[C@H](NC(=O)Cc3ccccc3)C(=O)N2[C@H]1C(=O)O` [PENICILLIN G], the MIC worked out at 0.52 µg/mL in assay [1], 0.26 µg/mL in the assay with Staphylococcus aureus [2] and 1.1 µg/mL with Streptococcus mutans [4].
For the molecule `CCCCCCC1=C(O)C(=O)C(CCCCC)=CC1=O`, the MIC was 133 µg/mL in the assay with Enterococcus hirae [3], 66.7 µg/mL with Streptococcus mutans [4] and 33.4 µg/mL in the assay with Bacillus subtilis [5]. The result (with Staphylococcus aureus [8]; in assay [6]; with Bacillus subtilis [9]) was inactive.
As for `CCCCCCc1c(O)cc(CCCCC)cc1O` [RESORSTATIN], the MIC in assay [1] stood at 4.2 µg/mL; in the assay with Staphylococcus aureus [2], 4.2 µg/mL; in the assay on Enterococcus hirae [3], 4.2 µg/mL; in the assay on Streptococcus mutans [4], 4.2 µg/mL; in the assay with Bacillus subtilis [5], 8.4 µg/mL.
Take `CC1(C)S[C@@H]2[C@H](NC(=O)[C@H](N)c3ccccc3)C(=O)N2[C@H]1C(=O)O` [AMPICILLIN]: the MIC with Enterococcus hirae [3] was 1.1 µg/mL.
On to `CCCCCCCC1=CC(O)(C(=O)CCCCCC)OC1=O` (stereo not given), for which the MIC was found to be 33.4 µg/mL in assay [1]; 16.7 µg/mL in the assay with Staphylococcus aureus [2]; 66.7 µg/mL in the assay on Enterococcus hirae [3]; 133 µg/mL in the assay with Streptococcus mutans [4]; 33.4 µg/mL in the assay with Bacillus subtilis [5].
Consider `CCCCCCCC1=CC(=O)C(CCCCCC)=C(O)C1=O`, for which the MIC with Staphylococcus aureus [2] and with Streptococcus mutans [4] was 133 µg/mL throughout. The result (in assay [6]; in the assay on Enterococcus hirae [7]; in the assay with Bacillus subtilis [9]) was inactive.
For `CCCCCCC(=O)C1(O)C=C(CCCCC)C(=O)O1` (stereo not given), the MIC in [1] is 66.7 µg/mL; in the assay with Staphylococcus aureus [2], 33.4 µg/mL; in the assay with Enterococcus hirae [3], 133 µg/mL; in the assay with Streptococcus mutans [4], 133 µg/mL; in the assay on Bacillus subtilis [5] it was 66.7 µg/mL.
`Oc1ccc2nc3ccccc3nc2c1`: the MIC in [1] came out at 33.4 µg/mL. For the same molecule, the result with Staphylococcus aureus [8], with Enterococcus hirae [7], in the assay on Streptococcus mutans [10] and in the assay with Bacillus subtilis [9] was inactive.
For `CCCCCCC1=C(O)C(=O)C(CCCCC)=C(c2c(CCCCC)cc(O)c(CCCCCC)c2O)C1=O`, the MIC in the assay with Streptococcus mutans [4] is 133 µg/mL. Further, the outcome (in the assay on Staphylococcus aureus [8]; in assay [6]; in the assay with Enterococcus hirae [7]) was inactive.
